An excerpt weighted towards active compounds, which were near 3.3% of everything screened.
PMI activator: phosphomannose isomerase (human) activation. 0.005% of 190,000 active. activation factor at 20 µM. purified human PMI, coupled resazurin fluorescence, 20 min; hits give high values; 1 = vehicle control, 0 substrate-free wells. AID 1214. P34949;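 active means activation factor of 2 or more at 20 µM, relative to plate controls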
ABCG2 inh: blocks JC-1 efflux by human ABCG2 transporter | Q9UNQ0 | IgMXP3 cells, flow cytometry | inhibition, % at 6.6 µM | 0.1% of 190,000 active | AID 1325;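 active means inhibition above 80%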;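 further: 0% = DMSO and 100% = nicardipine control wells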
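Test system: IgMXP3 (ABCG2) plus far-red-tagged CCRF-Adr (ABCB1) cells. Reagent: JC-1 dye as substrate. Timing: 10 min exposure at 25 °C with rotation, no wash. Measured by: flow cytometric JC-1 green MFI at 530 nm. Read-out: percent efflux inhibition, scaled nicardipine 100% to DMSO 0%. Control set: nicardipine and DMSO wells.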
KCC2 mod: KCC2 (human) Cl- transport modulation | KCC2 cells, thallium flux FluoZin-2 fluorescence | B-score of Tl+ flux slope (higher = more flux/activation; lower = inhibition) at 10 µM | 2.2% of 190,000 active | AID 1456;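 active means thallium flux slope and its plate-corrected score both differing from the plate sample mean at a set confidence after two filtering rounds, in either direction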;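 further: slope of fluorescence scaled to starting intensity during 10 to 20 s after thallium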
PMI act satM6P: activators of human phosphomannose isomerase at near-saturating mannose 6-phosphate. 0.34% of 190,000 active. activation factor at 20 µM. coupled PMI enzyme assay, resazurin fluorescence, 20 min; hits give high values; 1 = untreated enzyme, 0 = substrate-free blank. AID 1216;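 active means activation factor of 2 or more at 20 µM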
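Material: human phosphomannose isomerase with PGI, G6PDH, diaphorase coupling enzymes / Reagent: Man-6-P substrate 1.0 mM / Dosing: single compound dose of 20 µM, 1% DMSO final / Incubation: enzyme reaction with compound 20 min at room temperature / Signal: resorufin fluorescence (Ex 544/Em 590 nm) from resazurin via diaphorase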
ABCB1 inh: human ABCB1 inhibition, ABCG2 as counter-screen | 0.067% of 190,000 active | AID 1326 | P08183 | inhibition, % at 6.6 µM | CCRF-Adr cells, JC-1 efflux, flow cytometry; in the data active means inhibition above about 40%;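 further: 0% = vehicle and 100% = reference inhibitor; higher value means more JC-1 retained so stronger ABCB1 efflux block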
ROMK mod: modulators of human ROMK potassium channel | Tet-inducible ROMK, thallium flux fluorescence; actives lie on both sides | B-score at 10 µM | P48048 | 2% of 130,000 active;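 active means signal ratio slope over the read window, or its plate-corrected B-score, at least 3 SD from the plate mean, either direction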;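 further: B-score of the F/F0 ratio slope over 7 to 12 s after thallium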
Target sequence (P48048 whole entry, looked up): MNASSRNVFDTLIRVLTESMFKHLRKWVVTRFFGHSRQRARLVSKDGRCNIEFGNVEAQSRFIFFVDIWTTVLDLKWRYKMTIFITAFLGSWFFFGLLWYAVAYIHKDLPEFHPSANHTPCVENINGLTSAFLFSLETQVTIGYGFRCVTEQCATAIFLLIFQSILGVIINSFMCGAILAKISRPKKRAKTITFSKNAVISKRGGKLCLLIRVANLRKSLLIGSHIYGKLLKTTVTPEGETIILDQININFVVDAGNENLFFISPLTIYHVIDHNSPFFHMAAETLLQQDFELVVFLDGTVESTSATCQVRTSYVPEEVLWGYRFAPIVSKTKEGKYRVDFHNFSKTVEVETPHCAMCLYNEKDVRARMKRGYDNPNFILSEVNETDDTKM
ABCB1 confirm: inhibits human ABCB1 efflux, confirmed at single point | inhibition, % at 6.6 µM | AID 1451 | shares compounds with ABCG2 inh | 7% of 270 active | CCRF-Adr cells, JC-1 efflux, flow cytometry;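 active means inhibition of pump activity above 50%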;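 further: 0% = DMSO and 100% = nicardipine full pump inhibition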
ABCG2 confirm: confirmation of human ABCG2 transporter inhibitors, ABCB1 counter-screen; 6% of 270 active; IgMXP3 cells, JC-1 efflux, flow cytometry; inhibition, % at 6.6 µM; shares compounds with ABCG2 inh;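 active means inhibition above 50%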;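 further: 0% = DMSO wells and 100% = nicardipine pump inhibitor wells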
IgMXP3 autofluor: counter-screen for ABCG2 inhibitors: compound fluorescence in IgMXP3 cells; 30% of 270 active; compound autofluorescence 488/530 nm, flow; hits give high values; AID 1480; fluorescence at 6.6 µM; shares compounds with ABCG2 inh;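 active means fluorescence in ABCG2-expressing cells above the plate's control-well mean plus 3 SD, cut at about 15 in these data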;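 further: median cell fluorescence with compound minus that of DMSO-treated control cells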
CCRF autofluor: CCRF-Adr autofluorescence flag for ABCB1 confirmation | CCRF-Adr cells, compound autofluorescence 488/530 nm, flow cytometry; hits give high values | AID 1483 | 30% of 270 active | fluorescence at 6.6 µM | shares compounds with ABCG2 inh;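 active means fluorescence beyond the plate control mean plus 3 SD, with a fluorescence-to-maximum score over 2, cut at about 25 in these data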
KCC2 secondary: KCC2 (human) modulation, secondary assay | shares compounds with KCC2 mod | HEK293-KCC2, thallium flux, FluoZin2 fluorescence; hits give high values | normalised thallium flux (F/F0 slope) at 10 µM | 15% of 3,700 active | AID 1713;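 active means thallium flux slope above the same plate's solvent-only control mean plus 3 SD; inconclusive means the two replicate wells disagree; inactive means no significant difference from solvent-only control wells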
KCC2 bumet counter: bumetanide-insensitive thallium flux in KCC2 cells with ouabain, counter-screen; shares compounds with KCC2 mod; HEK293-KCC2 + bumetanide/ouabain, thallium flux FluoZin2; hits give high values; normalized thallium flux at 10 µM; 49% of 3,700 active;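 active means thallium entry rate above the same plate's blocked-transporter control wells by more than 3 SD; inconclusive means the two repeat wells disagree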;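 further: raw slope of fluorescence over initial fluorescence between 10 and 20 s after thallium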
KCC2 secondary2: KCC2 (human) modulation, second secondary assay. HEK293-KCC2, thallium flux FluoZin2 fluorescence; actives lie on both sides; F/F0 rise rate, 10–20 s post-thallium. shares compounds with KCC2 mod. normalized thallium flux at 10 µM. AID 1715. 23% of 3,700 active;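 active means thallium flux slope more than 3 SD above or below the plate's solvent-only control mean, mostly below; inconclusive means the two repeat wells disagreed; inactive means no significant shift from solvent-only controls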;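 further: raw slope with 0.1% DMSO as baseline and bumetanide as block control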
HEK293 Tl flux: counter-screen for KCC2 modulators: effect in parental HEK293 cells; thallium flux FluoZin2, ouabain; baseline-ratio fluorescence slope, 10–20 s after thallium; shares compounds with KCC2 mod; AID 1716; 46% of 3,700 active; thallium flux rate (normalised fluorescence) at 10 µM;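 active means thallium flux rate significantly above the same plate's solvent-only control wells, beyond their mean plus 3 SD; inconclusive means the two replicate wells gave conflicting results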
KCC2 retest ouab: KCC2 (human) modulation, ouabain retest; shares compounds with KCC2 mod; HEK293-KCC2, thallium flux FluoZin2 fluorescence; bidirectional: low = inhibitor, high = activator; raw Tl+ flux slope (below DMSO = inhibition, above = activation) at 10 µM; 48% of 3,700 active;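 active means thallium flux slope beyond 3 SD from same-plate DMSO control mean in most replicates, usually higher, sometimes lower; inconclusive means repeat tests gave conflicting results; inactive means no significant difference from controls in most replicates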;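 further: slope of initial-normalized fluorescence between seconds 10 and 20 after thallium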
HEK counter2: parental HEK flux effect, counter-screen 2; shares compounds with KCC2 mod; HEK293 parental, thallium flux FluoZin-2 fluorescence slope; thallium flux slope at 10 µM; 33% of 3,700 active; AID 1718;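 active means thallium flux slope above the same plate's solvent-control mean plus 3 SD in both duplicate wells; inconclusive means duplicate wells that disagreed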;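 further: run without ouabain in cells lacking the KCC2 cotransporter; slope of fluorescence scaled to its starting value between 10 and 20 s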
ROMK hit retest: human ROMK channel modulation, retest confirmation. 54% of 3,000 active. ROMK thallium flux, fluorescence ratio; hits give low values. normalized thallium flux (F/F0 slope) at 10 µM. shares compounds with ROMK mod;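 active means Flux at 10 µM at least 3 SD below or above vehicle control mean in one or both replicates; inconclusive means no clear call, values can overlap the other calls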
Numbers without * were called inactive.

For CCCN1C(=O)/C(=C\C=C2\N(CC)c3ccccc3C2(C)C)SC1=S the results were PMI activator 0.8, ABCG2 inh 104*, KCC2 mod 0.52, PMI act satM6P 0.8, ABCB1 inh 68*, ROMK mod -7.5*, ABCB1 confirm -27, ABCG2 confirm 5, IgMXP3 autofluor 63*, CCRF autofluor 252* and ROMK hit retest 0.053*.
`CCCCN1C(=O)C2C(c3ccc(OC)cc3O)NC(CC(C)C)(C(=O)O)C2C1=O` (centres undefined) gave PMI activator 1, ABCG2 inh -3, KCC2 mod 0.55, PMI act satM6P 0.9, ABCB1 inh -2 and ROMK hit retest 0.08.
CCOC(=O)c1c(-c2ccccc2)csc1NC(=O)/C(C#N)=C/c1ccc(O)c(OC)c1 was read as PMI activator 0.7, ABCG2 inh 123*, KCC2 mod 5.2*, PMI act satM6P 0.7, ABCB1 inh 66*, ABCB1 confirm -30, ABCG2 confirm -39, IgMXP3 autofluor 284*, CCRF autofluor 264*, KCC2 secondary 0.0068, KCC2 bumet counter 0.011*, KCC2 secondary2 0.028, HEK293 Tl flux 0.0095*, KCC2 retest ouab 0.02 and HEK counter2 0.01.
`CC(Cc1cccs1)NC(=S)Nc1ccc(Cl)c(Cl)c1` (centres undefined) gave PMI activator 1, ABCG2 inh 61, KCC2 mod 6.7*, PMI act satM6P 0.9, ABCB1 inh 1, ABCB1 confirm -4, ABCG2 confirm 7, IgMXP3 autofluor 3.2, CCRF autofluor 10, KCC2 secondary 0.0069, KCC2 bumet counter 0.019*, KCC2 secondary2 0.028, HEK293 Tl flux 0.0084*, KCC2 retest ouab 0.021* and HEK counter2 inconclusive.
`Cc1cc(C2(c3ccc(O)c(C)c3)OC(=O)c3ccccc32)ccc1O` gave PMI activator 0.8, ABCG2 inh -6, KCC2 mod 1.6, PMI act satM6P 0.7, ABCB1 inh -1, ROMK mod -1.2 and ROMK hit retest 0.073.
For O=C(N/N=C/c1cn(-c2ccccc2)nc1-c1cc2ccccc2o1)c1cccnc1 the results were PMI activator 0.9, ABCG2 inh -6, KCC2 mod -1.3, PMI act satM6P 0.9, ABCB1 inh 1 and ROMK hit retest 0.075.
COc1cc(NC(=S)N2CCCCC2C)c(OC)cc1Cl (centres undefined) was read as PMI activator 0.8, ABCG2 inh 11, KCC2 mod -0.55, PMI act satM6P 0.6, ABCB1 inh 0 and ROMK mod -0.71.
`Cc1ccc(C(=O)N(CN2CCCC2=O)c2ccccc2)cc1C` gave PMI activator 1.1, ABCG2 inh 1, PMI act satM6P 1, ABCB1 inh 0, ROMK mod 0.17, KCC2 secondary 0.0086, KCC2 bumet counter 0.0064, KCC2 secondary2 0.028, HEK293 Tl flux 0.0073, KCC2 retest ouab 0.02 and HEK counter2 0.0098.
Screening O=C(/C=C/c1cccc([N+](=O)[O-])c1)Nc1cccc(NC(=O)c2cccs2)c1 returned PMI activator 1, ABCG2 inh active, KCC2 mod -4.6*, PMI act satM6P 0.9, ABCB1 inh active, ABCB1 confirm 13, ABCG2 confirm 31, IgMXP3 autofluor -0.59, CCRF autofluor 0.66, KCC2 secondary 0.0071, KCC2 bumet counter inconclusive, KCC2 secondary2 0.025*, HEK293 Tl flux 0.0072, KCC2 retest ouab 0.015* and HEK counter2 0.01.
COc1ccc(CN2CCCCC2C(=O)Nc2ccc(OC)c(OCC(C)C)c2)cc1OC (centres undefined) was read as PMI activator 1.1, ABCG2 inh 9, KCC2 mod -0.21, PMI act satM6P 1.1 and ABCB1 inh 3.
Cc1cccc(-n2c(-c3csc(C)c3C)n[nH]c2=S)c1 was read as PMI activator 1, ABCG2 inh -4, KCC2 mod 3.9, PMI act satM6P 1 and ABCB1 inh 0.
For COc1ccc(N2CCN(C(=O)C3CCC(Cn4c(=S)[nH]c5ccccc5c4=O)CC3)CC2)cc1 (centres undefined) the results were PMI activator 0.8, ABCG2 inh 34, KCC2 mod 2.8*, PMI act satM6P 0.9, ABCB1 inh 41*, ABCB1 confirm 34, ABCG2 confirm 23, IgMXP3 autofluor 2.1, CCRF autofluor 9.5, KCC2 secondary 0.0065, KCC2 bumet counter 0.014*, KCC2 secondary2 0.038, HEK293 Tl flux 0.014*, KCC2 retest ouab inconclusive and HEK counter2 0.015*.
CCn1nnc(NC(=O)c2ccc(C(C)(C)C)cc2)n1 was read as PMI activator 1.1, ABCG2 inh 1, KCC2 mod 0.37, PMI act satM6P 1.1 and ABCB1 inh 0.

Source: PubChem BioAssay
